What was measured:
[1] = Stability test of purified probes in human serum; assay type: in vitro ADME; conditions: 48 h, purified probe, radio-TLC, saline/acetone 1:1, Figure 2
Method in brief: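 Purified 177Lu-labelled probes were held at room temperature and in human serum. Radiochemical purity was sampled at 1, 4, 12, 24 and 48 h by radio-TLC, developed in saline/acetone 1:1 (v/v) and read on a TLC imaging scanner.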

K1 xenografts [2] = assay: SPECT/CT imaging of K1 xenografts; assay type: in vivo, nude mice; conditions: SPECT ROI, 24h after tail vein injection of 37 MBq; tumor-bearing mouse
Method in brief: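 Female nude mice bearing K1 xenografts (over 1 cm3) received 37 MBq of the 177Lu-labelled test compound in 100 μL by tail vein. Static SPECT/CT imaging at 4, 12, 24 and 48 h, prone: high-energy collimation, 113 and 208 keV peaks, 256 × 256 matrix, 10-min acquisitions. T/NT was calculated from regions of interest. CT fusion was done at the clearest time point.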

[3] = Biodistribution in tumor-bearing nude mice; assay type: in vivo; conditions: for tissue uptake at 4 h / tissue uptake at 12 h / tissue uptake at 24 h / tissue uptake at 48 h: female, nude, mouse, iv, 1.85 MBq, total radioactivity; for Tumor/Blood: ratio, n=3
Method in brief: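 Female nude mice bearing subcutaneous K1 tumours (5 × 10^6 cells, right forelimb), used once tumours exceeded 1 cm3. The 177Lu-labelled test compound (1.85 MBq in 100 μL) was injected into the tail vein, n = 3 per time point. Mice were killed at 4, 12, 24 and 48 h. Blood, tumour and organs (including brain, bone, heart) were weighed and gamma-counted. %ID/g = tissue counts/(injected counts × tissue mass) × 100%.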

K1 cells = assay: In vitro retention assay in K1 cells; assay type: cell-based; conditions: 6 hrs loading, medium replaced, 2, 4, 6 and 8 hrs, γ-counter
K1 xenografts [4] = assay: Therapeutic evaluation in tumor-bearing nude mice; assay type: in vivo
Method in brief: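 K1 xenograft-bearing nude mice, randomised into three groups (n = 5). Each group received tail-vein injections (100 μL) every 4 days, three times: radiolabelled test compound (11.1 MBq/5 μg), unlabelled test compound (5 μg) or 0.9% saline. Followed for 45 days. Tumour volume = a × b²/2 (long, short diameters). Growth curves compared by repeated-measures analysis, survival by log-rank test.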

Structure (SMILES): Cc1cn(CC(=O)N(CCNC(=O)COCCOCCNC(=O)COCCOCCNC(=O)CN2CCN(CC(=O)O)CCN(CC(=O)O)CCN(CC(=O)O)CC2)CC(=O)NCCN(CC(=O)NCCN(CC(=O)NCCN(CC(=O)NCCN(CC(=O)NCCN(CC(=O)NCCN(CC(=O)NCCN(CC(=O)NCCN(CC(=O)NCCN(CC(N)=O)C(=O)Cn2cnc3c(N)ncnc32)C(=O)Cn2cnc3c(N)ncnc32)C(=O)Cn2cnc3c(=O)[nH]c(N)nc32)C(=O)Cn2cnc3c(N)ncnc32)C(=O)Cn2ccc(N)nc2=O)C(=O)Cn2cnc3c(=O)[nH]c(N)nc32)C(=O)Cn2cc(C)c(=O)[nH]c2=O)C(=O)Cn2cnc3c(=O)[nH]c(N)nc32)C(=O)Cn2cnc3c(N)ncnc32)c(=O)[nH]c1=O [^177Lu-asPNA, ^177Lu-DOTA-anti-CITED1-PNA, metal not drawn]
- Radiochemical purity (%) [1]: above 91%
- T/NT (target/non-target) value (K1 xenografts [2]): 5.11
- tissue uptake at 4 h ([3]; bone): 2.58 ± 0.63 %ID/g
- tissue uptake at 12 h ([3]; bone): 1.51 ± 0.55 %ID/g
- tissue uptake at 24 h ([3]; bone): 1.03 ± 0.68 %ID/g
- tissue uptake at 48 h ([3]; bone): 0.52 ± 0.23 %ID/g
- tissue uptake at 4 h ([3]; brain): 1.53 ± 0.68 %ID/g
- tissue uptake at 12 h ([3]; brain): 0.42 ± 0.36 %ID/g
- tissue uptake at 24 h ([3]; brain): 0.39 ± 0.77 %ID/g
- tissue uptake at 48 h ([3]; brain): 0.33 ± 0.59 %ID/g
- tissue uptake at 4 h ([3]; heart): 3.67 ± 0.82 %ID/g
- tissue uptake at 12 h ([3]; heart): 3.33 ± 0.25 %ID/g
- tissue uptake at 24 h ([3]; heart): 1.53 ± 0.36 %ID/g
- tissue uptake at 48 h ([3]; heart): 0.54 ± 0.39 %ID/g
- tissue uptake at 4 h ([3]; intestines): 4.92 ± 0.45 %ID/g
- tissue uptake at 12 h ([3]; intestines): 3.17 ± 1.5 %ID/g
- tissue uptake at 24 h ([3]; intestines): 3.03 ± 0.87 %ID/g
- tissue uptake at 48 h ([3]; intestines): 0.85 ± 0.27 %ID/g
- tissue uptake at 4 h ([3]; kidney): 13.8 ± 1.46 %ID/g
- tissue uptake at 12 h ([3]; kidney): 5.96 ± 1.32 %ID/g
- tissue uptake at 24 h ([3]; kidney): 2.06 ± 0.49 %ID/g
- tissue uptake at 48 h ([3]; kidney): 0.87 ± 0.41 %ID/g
- tissue uptake at 4 h ([3]; liver): 13.2 ± 1.26 %ID/g
- tissue uptake at 12 h ([3]; liver): 2.42 ± 0.13 %ID/g
- tissue uptake at 24 h ([3]; liver): 1.81 ± 0.41 %ID/g
- tissue uptake at 48 h ([3]; liver): 1.53 ± 0.23 %ID/g
- tissue uptake at 4 h ([3]; lung): 4.21 ± 0.27 %ID/g
- tissue uptake at 12 h ([3]; lung): 1.86 ± 0.87 %ID/g
- tissue uptake at 24 h ([3]; lung): 1.66 ± 0.52 %ID/g
- tissue uptake at 48 h ([3]; lung): 1.07 ± 0.41 %ID/g
- tissue uptake at 4 h ([3]; muscle): 2.13 ± 0.37 %ID/g
- tissue uptake at 12 h ([3]; muscle): 1.21 ± 0.69 %ID/g
- tissue uptake at 24 h ([3]; muscle): 0.99 ± 0.21 %ID/g
- tissue uptake at 48 h ([3]; muscle): 0.75 ± 0.18 %ID/g
- tissue uptake at 4 h ([3]; spleen): 11 ± 1.07 %ID/g
- tissue uptake at 12 h ([3]; spleen): 4.62 ± 0.58 %ID/g
- tissue uptake at 24 h ([3]; spleen): 2.07 ± 0.62 %ID/g
- tissue uptake at 48 h ([3]; spleen): 1.14 ± 0.14 %ID/g
- tissue uptake at 4 h ([3]; stomach): 4.92 ± 0.26 %ID/g
- tissue uptake at 12 h ([3]; stomach): 2.34 ± 0.42 %ID/g
- tissue uptake at 24 h ([3]; stomach): 2.05 ± 1.03 %ID/g
- tissue uptake at 48 h ([3]; stomach): 0.58 ± 0.27 %ID/g
- tissue uptake at 4 h ([3]; tumor): 5.78 ± 0.87 %ID/g
- tissue uptake at 12 h ([3]; tumor): 5.47 ± 1.03 %ID/g
- tissue uptake at 24 h ([3]; tumor): 4.93 ± 0.47 %ID/g
- tissue uptake at 48 h ([3]; tumor): 3.05 ± 0.66 %ID/g
- tissue uptake at 4 h ([3]; whole blood): 9.45 ± 1.1 %ID/g
- tissue uptake at 12 h ([3]; whole blood): 5.76 ± 0.46 %ID/g
- tissue uptake at 24 h ([3]; whole blood): 1.98 ± 0.41 %ID/g
- tissue uptake at 48 h ([3]; whole blood): 1.77 ± 0.99 %ID/g
- Tumor/Blood ([3]; 4h after tail vein injection of 1.85 MBq, tumor-bearing nude mice): 0.61±1.24
- Tumor/Blood ([3]; 12h after tail vein injection of 1.85 MBq, tumor-bearing nude mice): 0.95±0.97
- blood-brain barrier passage (brain tissue uptake) ([3]; tumor-bearing nude mice, from radioactive marker uptake in brain tissue): could not cross the blood-brain barrier
- cellular retention (K1 cells): remains in these cells for an extended period of time
- tumor growth rate and volume vs asPNA and saline groups (K1 xenografts [4]; 18 days after injection, n = 5, volume a × b^2/2): about two-fold smaller
- median survival time longer than those of the other two groups (K1 xenografts [4]; vs asPNA and saline groups, n = 5): at least 13 days

Source: article PMC6970276 (OncoTargets and therapy, 2020)
